Source: ChEMBL document CHEMBL4350961, “Discovery of Pyrrolo[3,2- d]pyrimidin-4-one Derivatives as a New Class of Potent and Cell-Active Inhibitors of P300/CBP-Associated Factor Bromodomain” (J Med Chem, 2019)
Active and inactive are the calls of the source. No cut-off for these calls is given here.

What was measured:
[1] = AUC (0 to t) in Sprague-Dawley rat at 10 mg/kg, po administered via gavage by LC-MS/MS analysis; assay type: ADME, organism-based; conditions: in vivo
Outline: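 Serial jugular blood samples taken at designated times and spun to plasma at 4 ℃. Plasma mixed with acetonitrile holding internal standard, then LC-MS/MS. Parameters from noncompartmental fitting.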

[2] = biological target: Cyclin-dependent kinase-like 3 (Homo sapiens) (UniProt Q8IVW4); experiment: Inhibition of recombinant human full-length CDKL3 (1 to 303 residues) at 10 uM using RRRFRPASPLRGP as substrate measured after 120 mins in presence of [gamma33P]ATP by scintillation counting method
[3] = biological target: Protein kinase C gamma type (Homo sapiens) (UniProt P05129); experiment: Inhibition of recombinant full-length human PKCgamma at 10 uM using histone H1 as substrate measured after 40 mins in presence of [gamma33P]ATP by scintillation counting method
[4] = biological target: NUAK family SNF1-like kinase 2 (Homo sapiens) (UniProt Q9H093); experiment: Inhibition of recombinant full-length human NUAK2 at 10 uM using KKKVSRSGLYRSPSMPENLNRPR as substrate measured after 40 mins in presence of [gamma33P]ATP by scintillation counting method
[5] = biological target: Transcription initiation factor TFIID subunit 1-like (Homo sapiens) (UniProt Q8IZX4); experiment: Binding affinity to human partial length TAF1L bromodomain 2 (Q1523 to D1654 residues) expressed in bacterial expression system at 1 uM by BROMOscan assay
Outline: (§1)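 BROMOscan bromodomain cross-screen run by an outside service, compound at 1 µM against 32 recombinant bromodomains. Binding given as percent of control.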

[6] = system: SNF-related serine/threonine-protein kinase (Homo sapiens), Q9NRH2 [UNDEFINED MUTATION]; experiment: Inhibition of human SNRK E97G/P116A mutant (65 to 409 residues) using KKLRRTLSFAEPG as substrate measured after 40 mins in presence of [gamma33P]ATP by scintillation counting method
Outline: (§2)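 Kinase panel of 422 kinases screened by Eurofins KinaseProfiler at a single test-compound concentration of 10 µM.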

[7] = biological target: cGMP-dependent protein kinase 1 (Homo sapiens) (UniProt Q13976); experiment: Inhibition of recombinant full-length human PKG1alpha at 10 uM using RRRLSFAEPG as substrate measured after 40 mins in presence of [gamma33P]ATP by scintillation counting method
[8] = biological target: Calcium/calmodulin-dependent protein kinase type 1D (Homo sapiens) (UniProt Q8IU85); experiment: Inhibition of recombinant full-length human CaMK1delta at 10 uM using calmodulin as substrate measured after 40 mins in presence of [gamma33P]ATP by scintillation counting method
[9] = biological target: Activin receptor type-1B (Homo sapiens) (UniProt P36896); experiment: Inhibition of recombinant human ALK4 (150 to end residues) at 10 uM using casein as substrate measured after 40 mins in presence of [gamma33P]ATP by scintillation counting method
[10] = biological target: Serine/threonine-protein kinase Nek11 (Homo sapiens) (UniProt Q8NG66); experiment: Inhibition of recombinant full-length human NEK11 at 10 uM using myelin basic protein as substrate measured after 40 mins in presence of [gamma33P]ATP by scintillation counting method
[11] = biological target: Calcium/calmodulin-dependent protein kinase type II subunit beta (Homo sapiens) (UniProt Q13554); experiment: Inhibition of recombinant full-length human CaMK2beta (1 to 315 residues) at 10 uM using calmodulin as substrate measured after 40 mins in presence of [gamma33P]ATP by scintillation counting method
[12] = system: RAF proto-oncogene serine/threonine-protein kinase (Homo sapiens), P04049 [Y340D,Y341D]; experiment: Inhibition of recombinant human c-RAF Y340D/Y341D mutant (360 to end residues) at 10 uM using inactive MEK1 as substrate measured after 40 mins in presence of [gamma33P]ATP by scintillation counting method
[13] = biological target: Glycogen synthase kinase-3 alpha (Homo sapiens) (UniProt P49840); experiment: Inhibition of recombinant human GSK3alpha (2 to end residues) at 10 uM using phospho GS2 peptide as substrate measured after 40 mins in presence of [gamma33P]ATP by scintillation counting method
[14] = biological target: 3-phosphoinositide-dependent protein kinase 1 (Homo sapiens) (UniProt O15530); experiment: Inhibition of recombinant human PDK1 (52 to end residues) at 10 uM using PDKtide as substrate measured after 40 mins in presence of [gamma33P]ATP by scintillation counting method
[15] = biological target: Mitogen-activated protein kinase 1 (Homo sapiens) (UniProt P28482); experiment: Inhibition of recombinant full-length human MAPK1 at 10 uM using myelin basic protein as substrate measured after 40 mins in presence of [gamma33P]ATP by scintillation counting method
[16] = biological target: Serine/threonine-protein kinase haspin (Homo sapiens) (UniProt Q8TF76); experiment: Inhibition of recombinant human haspin (471 to end residues) at 10 uM using RARTLSFAEPG as substrate measured after 40 mins in presence of [gamma33P]ATP by scintillation counting method
[17] = system: Fibroblast growth factor receptor 1 (Homo sapiens), P11362 [V561M]; experiment: Inhibition of recombinant human FGFR1 V561M mutant (456 to 765 residues) at 10 uM using GGEEEEYFELVKKKK as substrate measured after 40 mins in presence of [gamma33P]ATP by scintillation counting method
[18] = biological target: Histone acetyltransferase KAT2B (Homo sapiens, UniProt Q92831); experiment: Inhibition of biotinylated peptide binding to human GST-tagged PCAF bromodomain expressed in Escherichia coli Rosetta (DE3) measured after 15 hrs by HTRF assay
[19] = biological target: Mitogen-activated protein kinase 12 (Homo sapiens) (UniProt P53778); experiment: Inhibition of recombinant full-length human SAPK3 at 10 uM using myelin basic protein as substrate measured after 40 mins in presence of [gamma33P]ATP by scintillation counting method
[20] = system: RAC-gamma serine/threonine-protein kinase (Homo sapiens), Q9Y243 [S472D]; experiment: Inhibition of recombinant full-length human PKBgamma S472D mutant (117 to end residues) at 10 uM using GRPRTSSFAEGKK as substrate measured after 40 mins in presence of [gamma33P]ATP by scintillation counting method
[21] = biological target: Chromatin remodeling regulator CECR2 (Homo sapiens) (UniProt Q9BXF3); experiment: Binding affinity to human partial length CECR2 (P423 to D543 residues) expressed in bacterial expression system at 1 uM by BROMOscan assay; outline: as §1
[22] = biological target: Serine/threonine-protein kinase 32C (Homo sapiens) (UniProt Q86UX6); experiment: Inhibition of recombinant full-length human STK32C at 10 uM using casein as substrate measured after 120 mins in presence of [gamma33P]ATP by scintillation counting method
[23] = biological target: Mitogen-activated protein kinase kinase kinase 11 (Homo sapiens) (UniProt Q16584); experiment: Inhibition of human MLK3 at 10 uM by radiometric method; outline: as §2
[24] = biological target: Phosphatidylinositol 4-phosphate 5-kinase type-1 alpha (Homo sapiens) (UniProt Q99755); experiment: Inhibition of recombinant full-length human PIP5K1alpha at 10 uM using phosphatidylinositol 4-phosphate as substrate measured after 40 mins by HTRF assay

Chain of Serine/threonine-protein kinase Nek11 (Homo sapiens) (Q8NG66 whole entry, the tested form may be a part): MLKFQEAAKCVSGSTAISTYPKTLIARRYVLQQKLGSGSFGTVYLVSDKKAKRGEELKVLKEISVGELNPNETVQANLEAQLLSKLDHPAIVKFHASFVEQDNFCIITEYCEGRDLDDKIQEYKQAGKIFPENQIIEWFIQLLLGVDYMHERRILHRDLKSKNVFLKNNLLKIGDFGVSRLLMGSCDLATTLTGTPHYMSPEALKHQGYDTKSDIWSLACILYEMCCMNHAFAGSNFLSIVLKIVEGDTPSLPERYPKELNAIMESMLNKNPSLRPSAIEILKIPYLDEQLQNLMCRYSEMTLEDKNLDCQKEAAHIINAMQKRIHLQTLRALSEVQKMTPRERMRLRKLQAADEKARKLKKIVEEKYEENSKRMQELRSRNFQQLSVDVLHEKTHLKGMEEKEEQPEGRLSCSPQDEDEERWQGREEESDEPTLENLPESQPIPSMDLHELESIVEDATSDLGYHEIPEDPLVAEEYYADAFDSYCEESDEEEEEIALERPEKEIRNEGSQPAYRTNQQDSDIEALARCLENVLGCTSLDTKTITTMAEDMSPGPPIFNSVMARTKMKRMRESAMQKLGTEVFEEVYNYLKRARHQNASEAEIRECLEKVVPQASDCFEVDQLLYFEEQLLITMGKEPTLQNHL
Chain of Activin receptor type-1B (Homo sapiens) (P36896 whole entry): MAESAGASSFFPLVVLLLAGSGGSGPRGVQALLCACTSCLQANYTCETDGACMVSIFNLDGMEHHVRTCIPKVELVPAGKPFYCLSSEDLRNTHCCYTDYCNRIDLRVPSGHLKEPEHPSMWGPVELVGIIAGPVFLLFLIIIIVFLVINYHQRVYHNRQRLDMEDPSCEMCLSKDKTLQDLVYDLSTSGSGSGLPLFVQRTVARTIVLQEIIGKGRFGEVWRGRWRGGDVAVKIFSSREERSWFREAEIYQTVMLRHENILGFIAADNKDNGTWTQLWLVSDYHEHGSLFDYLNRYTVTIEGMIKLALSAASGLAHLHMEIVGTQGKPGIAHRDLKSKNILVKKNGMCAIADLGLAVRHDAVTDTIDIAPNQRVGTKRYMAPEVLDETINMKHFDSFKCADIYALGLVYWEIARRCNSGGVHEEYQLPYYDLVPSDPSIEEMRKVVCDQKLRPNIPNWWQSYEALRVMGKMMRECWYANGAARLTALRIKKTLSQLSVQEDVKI
Chain of Mitogen-activated protein kinase 12 (Homo sapiens) (P53778 whole entry): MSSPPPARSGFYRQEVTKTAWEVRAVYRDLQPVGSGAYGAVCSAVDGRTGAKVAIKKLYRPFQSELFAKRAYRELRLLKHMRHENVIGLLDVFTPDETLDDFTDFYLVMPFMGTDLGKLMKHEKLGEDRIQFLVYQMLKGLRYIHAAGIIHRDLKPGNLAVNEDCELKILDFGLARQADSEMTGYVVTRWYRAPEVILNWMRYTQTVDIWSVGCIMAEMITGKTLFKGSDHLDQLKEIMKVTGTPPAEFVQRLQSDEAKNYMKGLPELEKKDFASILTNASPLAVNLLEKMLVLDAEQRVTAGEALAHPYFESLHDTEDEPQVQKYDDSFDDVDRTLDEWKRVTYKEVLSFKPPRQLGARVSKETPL
Chain of Histone acetyltransferase KAT2B (Q92831 whole entry): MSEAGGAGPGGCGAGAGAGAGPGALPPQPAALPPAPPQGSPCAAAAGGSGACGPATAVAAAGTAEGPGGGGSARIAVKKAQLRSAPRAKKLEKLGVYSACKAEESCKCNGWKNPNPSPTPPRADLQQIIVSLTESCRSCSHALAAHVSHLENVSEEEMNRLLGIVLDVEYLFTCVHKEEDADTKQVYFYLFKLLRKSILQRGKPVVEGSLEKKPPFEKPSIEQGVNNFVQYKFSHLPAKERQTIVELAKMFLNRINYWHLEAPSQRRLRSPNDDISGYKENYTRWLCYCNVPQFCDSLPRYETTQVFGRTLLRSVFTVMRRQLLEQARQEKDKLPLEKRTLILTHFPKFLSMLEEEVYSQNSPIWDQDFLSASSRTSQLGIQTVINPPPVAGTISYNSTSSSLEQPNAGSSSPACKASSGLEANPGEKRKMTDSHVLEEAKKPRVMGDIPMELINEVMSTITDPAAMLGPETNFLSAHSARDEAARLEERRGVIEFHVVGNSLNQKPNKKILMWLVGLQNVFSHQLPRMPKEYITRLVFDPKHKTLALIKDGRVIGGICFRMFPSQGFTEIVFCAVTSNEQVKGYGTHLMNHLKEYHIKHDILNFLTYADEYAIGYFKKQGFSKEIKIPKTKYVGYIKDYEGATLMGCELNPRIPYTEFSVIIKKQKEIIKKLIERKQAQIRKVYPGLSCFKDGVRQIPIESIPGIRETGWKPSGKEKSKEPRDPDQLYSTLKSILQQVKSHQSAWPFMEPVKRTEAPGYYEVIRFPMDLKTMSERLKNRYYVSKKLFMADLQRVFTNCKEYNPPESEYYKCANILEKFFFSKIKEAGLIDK
Chain of Cyclin-dependent kinase-like 3 (Homo sapiens) (Q8IVW4 whole entry, looked up, the tested form may be a part): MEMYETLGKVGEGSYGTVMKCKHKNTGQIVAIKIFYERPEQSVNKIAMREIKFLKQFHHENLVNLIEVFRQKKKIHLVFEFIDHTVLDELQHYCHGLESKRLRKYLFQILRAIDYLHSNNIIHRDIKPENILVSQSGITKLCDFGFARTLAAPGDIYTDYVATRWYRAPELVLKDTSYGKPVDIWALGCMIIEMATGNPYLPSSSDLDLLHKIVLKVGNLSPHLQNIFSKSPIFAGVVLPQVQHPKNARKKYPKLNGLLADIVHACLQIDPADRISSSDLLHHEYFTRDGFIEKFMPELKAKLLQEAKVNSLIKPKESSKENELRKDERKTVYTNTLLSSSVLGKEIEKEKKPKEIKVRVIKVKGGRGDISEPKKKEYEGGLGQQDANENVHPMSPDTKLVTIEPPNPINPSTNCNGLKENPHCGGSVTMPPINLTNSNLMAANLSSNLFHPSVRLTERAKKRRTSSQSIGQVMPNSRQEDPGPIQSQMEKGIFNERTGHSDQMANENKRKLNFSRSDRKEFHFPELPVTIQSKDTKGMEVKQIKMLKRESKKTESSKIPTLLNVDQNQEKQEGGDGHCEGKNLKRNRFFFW
Chain of Glycogen synthase kinase-3 alpha (Homo sapiens) (P49840 2-483 limits assumed): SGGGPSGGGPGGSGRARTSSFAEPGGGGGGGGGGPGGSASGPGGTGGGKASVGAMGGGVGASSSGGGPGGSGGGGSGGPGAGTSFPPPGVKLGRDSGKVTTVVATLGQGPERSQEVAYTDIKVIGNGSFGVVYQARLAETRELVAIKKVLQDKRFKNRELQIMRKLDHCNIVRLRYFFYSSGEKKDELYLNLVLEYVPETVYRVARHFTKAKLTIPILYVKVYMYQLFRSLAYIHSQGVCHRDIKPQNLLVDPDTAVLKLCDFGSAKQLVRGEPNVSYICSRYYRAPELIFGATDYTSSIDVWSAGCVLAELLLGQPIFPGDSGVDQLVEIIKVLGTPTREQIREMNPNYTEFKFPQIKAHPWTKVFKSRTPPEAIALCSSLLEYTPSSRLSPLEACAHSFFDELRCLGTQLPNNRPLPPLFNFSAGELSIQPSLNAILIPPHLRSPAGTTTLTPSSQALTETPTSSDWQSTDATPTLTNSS
Chain of Serine/threonine-protein kinase haspin (Homo sapiens) (Q8TF76 whole entry, the tested form may be a part): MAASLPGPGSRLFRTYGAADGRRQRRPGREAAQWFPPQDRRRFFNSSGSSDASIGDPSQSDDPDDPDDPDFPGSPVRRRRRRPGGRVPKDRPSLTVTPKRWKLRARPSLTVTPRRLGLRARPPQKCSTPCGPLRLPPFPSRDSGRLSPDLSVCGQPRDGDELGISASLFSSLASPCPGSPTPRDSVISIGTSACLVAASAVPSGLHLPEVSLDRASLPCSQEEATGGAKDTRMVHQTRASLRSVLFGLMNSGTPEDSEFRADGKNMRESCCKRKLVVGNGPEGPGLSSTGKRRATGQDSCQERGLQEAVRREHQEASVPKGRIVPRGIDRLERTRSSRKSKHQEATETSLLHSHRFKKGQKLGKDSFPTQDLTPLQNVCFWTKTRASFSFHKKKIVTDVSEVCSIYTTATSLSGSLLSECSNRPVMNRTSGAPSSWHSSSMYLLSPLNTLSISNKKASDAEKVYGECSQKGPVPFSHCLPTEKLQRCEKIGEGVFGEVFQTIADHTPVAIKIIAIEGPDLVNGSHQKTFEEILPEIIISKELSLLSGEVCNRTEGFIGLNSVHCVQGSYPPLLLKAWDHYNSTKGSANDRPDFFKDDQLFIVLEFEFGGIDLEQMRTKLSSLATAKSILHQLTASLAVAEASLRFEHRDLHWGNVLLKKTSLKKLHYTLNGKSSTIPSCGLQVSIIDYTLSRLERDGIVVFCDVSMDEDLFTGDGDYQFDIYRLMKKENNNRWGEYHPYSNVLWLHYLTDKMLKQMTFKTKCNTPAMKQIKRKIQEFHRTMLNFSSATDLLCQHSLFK

CN1C[C@H](Nc2nc3cc[nH]c3c(=O)n2C)C[C@H](c2ccc3c(c2)OCCO3)C1
AUC(0-t) [1]: 2480 ng·h/mL
inhibition [2]: inactive
inhibition [3]: inactive
inhibition [4]: inactive
Activity [5]: inactive
inhibition [6]: inactive
inhibition [7]: inactive
inhibition [8]: inactive
inhibition [9]: inactive
inhibition [10]: inactive
inhibition [11]: inactive
inhibition [12]: inactive
inhibition [13]: inactive
inhibition [14]: inactive
inhibition [15]: inactive
inhibition [16]: inactive
inhibition [17]: inactive
IC50 [18]: 7 nM
inhibition [19]: inactive
inhibition [20]: inactive
Activity [21]: Active
inhibition [22]: inactive
inhibition [23]: inactive
inhibition [24]: inactive
